Results collected from several papers.
Lines come from different studies, so protocols differ.
Pancreatic alpha-amylase: Pancreatic alpha-amylase (Homo sapiens, UniProt P04746)
CYP3A7: Cytochrome P450 3A7 (CYP3A7, Homo sapiens, UniProt P24462)
PDE4C: 3',5'-cyclic-AMP phosphodiesterase 4C (PDE4C, Homo sapiens, UniProt Q08493)

CCN(CC)c1ccc(/C=N/c2ccc(F)cc2)c(O)c1
IC50 (Pancreatic alpha-amylase; enzyme activity; inhibitor; absorbance): 143 µM

Oc1ccc([C@@H]2c3c(O)cc(O)cc3[C@@H]3c4c(cc(O)cc4[C@H]2[C@@H]2c4cc(O)cc5c4[C@@H](c4cc(O)cc(O)c4[C@H]2c2ccc(O)cc2)[C@H](c2ccc(O)cc2)O5)O[C@H]3c2ccc(O)cc2)cc1
IC50 (Pancreatic alpha-amylase; enzyme activity; inhibitor): > 100 µM

Cc1cnc(C(=O)N[C@H]2CCCCC/C=C\[C@@H]3C[C@@]3(C(=O)NS(=O)(=O)C3CC3)NC(=O)[C@@H]3C[C@@H](Oc4nc5ccccc5c5ccccc45)CN3C2=O)cn1
IC50 (CYP3A7; enzyme activity; inhibitor; mass spectrometry; 5 min): 10.9 µM

CCN(CC)c1ccc(/C=N/c2ccc(Br)cc2)c(O)c1
IC50 (Pancreatic alpha-amylase; enzyme activity; inhibitor; absorbance): 137 µM

CC(C)(C)[C@@H]1NC(=O)O[C@@H]2CCC[C@H]2OC/C=C/C(F)(F)c2nc3ccccc3nc2O[C@@H]2C[C@@H](C(=O)N[C@]3(C(=O)NS(=O)(=O)C4(C)CC4)C[C@H]3C(F)F)N(C2)C1=O
IC50 (CYP3A7; enzyme activity; inhibitor; mass spectrometry; 5 min): 12.1 µM

CCc1c(C)nc(-c2ccc(Cl)s2)nc1Nc1ccc(CC(=O)O)cc1
IC50 (PDE4C; enzyme activity; inhibitor; FP): ~63 µM

CN(C)C(=O)c1cc2cnc(Nc3ccc(N4CCNCC4)cn3)nc2n1C1CCCC1
IC50 (PDE4C; enzyme activity; inhibitor; TR-FRET): 4.4 µM

CCN(CC)c1ccc(/C=N/c2ccccc2Br)c(O)c1
IC50 (Pancreatic alpha-amylase; enzyme activity; inhibitor; absorbance): 133 µM

CC(C)C[C@H](NC(=O)[C@H](CC(N)=O)NC(=O)[C@H](Cc1c[nH]c2ccccc12)NC(=O)[C@@H](NC(=O)[C@H](Cc1ccc(O)cc1)NC(=O)[C@H](Cc1ccc(O)cc1)NC(=O)[C@H](CO)NC(=O)[C@H](CCCNC(=N)N)NC(=O)[C@H](Cc1c[nH]cn1)NC(=O)[C@@H](N)Cc1c[nH]c2ccccc12)[C@@H](C)O)C(=O)O
Kd (Albumin (ALB, Bos taurus, UniProt P02769); binding; SPR): 3.99 µM

CC(C)(C)OC(=O)N[C@H]1CCCCC/C=C\[C@@H]2C[C@@]2(C(=O)NS(=O)(=O)C2CC2)NC(=O)[C@@H]2C[C@@H](OC(=O)N3Cc4cccc(F)c4C3)CN2C1=O
IC50 (CYP3A7; enzyme activity; inhibitor; mass spectrometry; 5 min): 21.9 µM

O=C(C=Cc1ccccc1)Nc1cc(-c2ccnc(N3CCC(O)CC3)c2)ccn1
Kd (Retinoic acid receptor RXR-alpha (RXRA, Homo sapiens, UniProt P19793); binding; SPR): 0.78 µM
